Assay results: ChEMBL document CHEMBL1127035, “Neurosteroid analogues: structure-activity studies of benz[e]indene modulators of GABAA receptor function. 1. The effect of 6-methyl substitution on the electrophysiological activity of 7-substituted benz[e]indene-3-carbonitriles” (J Med Chem, 1993)
Activity calls are given as the source filed them. The rule behind the calls is not given here.

Assays:
Format in all cases: functional
[1] = organism: Rattus norvegicus; test: Ability of compound at 10 uM to potentiate GABA-mediated currents in cultured postnatal rat hippocampal neurons using whole-cell patch clamp method
Procedure, shortened: (§1)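 Cultured postnatal rat hippocampal neurons (pups 1-2 days old, 3-10 days in vitro) were whole-cell voltage-clamped at -60 mV and room temperature (~22 °C), with a CsCl/HEPES/EGTA pipette solution at pH 7.3. Compound plus 1 μM GABA was pressure-ejected for 200 ms, with DMSO <0.2% final. Peak current was normalized to 1 μM GABA alone on the same cell (100% = no change). N = cells.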

[2] = organism: Rattus norvegicus; test: Ability of compound at 1 uM to potentiate GABA-mediated currents in cultured postnatal rat hippocampal neurons using whole-cell patch clamp method; NR=No response; procedure, shortened: as §1
[3] = organism: Rattus norvegicus; test: Ability of compound at 10 uM for current activation in the absence of GABA in cultured postnatal rat hippocampal neurons using whole-cell patch clamp method; NR=No response
Procedure, shortened: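 Whole-cell voltage clamp at -60 mV and ~22 °C in rat hippocampal cultures (postnatal pups, 3-10 days in vitro), with a CsCl-based pipette solution at pH 7.3. Compound alone, without GABA, was pressure-ejected for 200 ms (DMSO <0.2% final). The peak directly gated current was compared with the same cell's response to 1 μM GABA alone. N = cells.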

[4] = organism: Rattus norvegicus; test: Ability of compound at 1 uM to potentiate GABA-mediated currents in cultured postnatal rat hippocampal neurons using whole-cell patch clamp method; procedure, shortened: as §1
[5] = organism: Rattus norvegicus; test: Ability of compound at 1 uM for current activation in the absence of GABA in cultured postnatal rat hippocampal neurons using whole-cell patch clamp method; NR=No response
[6] = organism: Rattus norvegicus; test: Ability of compound at 10 uM for current activation in the absence of GABA in cultured postnatal rat hippocampal neurons using whole-cell patch clamp method
Procedure, shortened: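 Whole-cell voltage clamp at -60 mV, room temperature (~22 °C), on hippocampal neurons cultured 3-10 days from 1-2 day old albino rat pups. Pipette solution is CsCl-based, pH 7.3. Compound is applied at 10 µM in the absence of GABA (DMSO stock, final DMSO <0.2%) by 200 ms pressure ejection. Peak gated current is compared with the same cell's 1 µM GABA response. N = cells.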

[7] = organism: Rattus norvegicus; test: Ability of compound at 1 uM for current activation in the absence of GABA in cultured postnatal rat hippocampal neurons using whole-cell patch clamp method
[8] = organism: Rattus norvegicus; test: Effective concentration against current mediated by 1 uM GABA in cultured rat hippocampal neurons

Row | Structure (SMILES) | Response [2] | Gated current [3] | Response [4] | further results
1 | C[C@@H]1C2CC[C@@]3(C)C(CC[C@@H]3C#N)C2CC[C@H]1CCO (some centres not stated) | inactive | inactive | – | Response [1]: 244%
2 | C[C@]12CCC3C[C@H](CCO)CCC3C1CC[C@H]2C#N (some centres not stated) | inactive | inactive | – | –
3 | C[C@]12CCC3C[C@H](CCO)CCC3C1CC[C@@H]2C#N (some centres not stated) | – | inactive | 255% | –
4 | CC1(C)C2CC[C@@]3(C)C(CC[C@H]3C#N)C2CC[C@H]1CCO (some centres not stated) | inactive | inactive | – | –
5 | C[C@H]1C2CC[C@@]3(C)C(CC[C@@H]3C#N)C2CC[C@H]1CCO (some centres not stated) | – | – | 382% | Gated current [5]: inactive; Gated current [6]: 26%
6 | C[C@]12CC[C@@H](O)C[C@@H]1CC[C@@H]1[C@@H]2CC[C@]2(C)[C@@H](C#N)CC[C@@H]12 | – | – | 443% | Gated current [7]: 22%; Gated current [6]: 49%
7 | C[C@@H]1C2CC[C@@]3(C)C(CC[C@H]3C#N)C2CC[C@H]1CCO (some centres not stated) | inactive | inactive | – | –
8 | C[C@]12CC[C@H]3[C@@H](CC[C@H]4C[C@H](O)CC[C@@H]43)[C@@H]1CC[C@@H]2C#N | – | – | 372% | Gated current [7]: 15%; Gated current [6]: 38%
9 | C[C@]12CC[C@@H](O)C[C@@H]1CC[C@@H]1[C@@H]2CC[C@]2(C)[C@H](C#N)CC[C@@H]12 | inactive | inactive | – | –
10 | CC(=O)[C@H]1CCC2C3CC[C@@H](CCO)CC3CC[C@@]21C (some centres not stated) | – | – | – | EC50 [8]: 200 nM
11 | CC1(C)C2CC[C@@]3(C)C(CC[C@@H]3C#N)C2CC[C@H]1CCO (some centres not stated) | – | inactive | 220% | –
12 | C[C@]12CC[C@H]3[C@@H](CC[C@H]4C[C@H](O)CC[C@@H]43)[C@@H]1CC[C@H]2C#N | inactive | inactive | – | –
